Reference: ChEMBL document CHEMBL3046551, “Design, synthesis, and particular biological behaviors of chain-opening nitromethylene neonicotinoids with cis configuration” (2012)

These compounds were tested on Aphis craccivora (assay: Insecticidal activity against adult Aphis craccivora (cowpea aphid) assessed as […] activity after 24 hr).
Format: functional
How it was run: (§1)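 Apterous adult aphids (40−60 per horsebean seedling) on seedlings dipped 5 s in DMF stock diluted with water containing Triton X-100 (0.1 mg L⁻¹); series concentrations 500.0, 250.0, 125.0 mg L⁻¹ and others. Held at 25 ± 1 °C, 50% RH. Triton water served as control. Mortality scored at 24 h, three repetitions, corrected, probit analysis.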
`COC1CC(C)C([N+](=O)[O-])=C2N(Cc3cnc(Cl)s3)CCN21` (stereo unspecified) was tested, and the LC50 was 190 µM. `CC(C)OC1CC(C)C([N+](=O)[O-])=C2N(Cc3ccc(Cl)nc3)CCN21` (stereo unspecified) gave an LC50 of 262 µM. For `O=[N+]([O-])/N=C1\NCCN1Cc1ccc(Cl)nc1` [IMIDACLOPRID], the LC50 was 30.9 µM. `CCCOC1CC(C)C([N+](=O)[O-])=C2N(Cc3ccc(Cl)nc3)CCN21` (stereo unspecified) [PAICHONGDING] was tested, and the LC50 was 91.8 µM.

These compounds were tested on Aphis craccivora (assay: Insecticidal activity against adult Aphis craccivora (cowpea aphid) assessed as […] activity at 500 mg/l after 24 hr).
Format: functional
How it was run: as §1
Compound `CCOC1CCC([N+](=O)[O-])=C(N(CC)Cc2ccc(Cl)nc2)N1C` (stereo unspecified) has a mortality at 500 µg/mL of 17.7%. With `CCC1CC(OC(C)C)N(C)C(NCc2ccc(Cl)nc2)=C1[N+](=O)[O-]` (stereo unspecified) the mortality at 500 µg/mL was 83.6%. With `CCOC1CC(C)C([N+](=O)[O-])=C(NCc2ccc(Cl)nc2)N1CC` (stereo unspecified) the mortality at 500 µg/mL was 85.2%. `CCCOC1CC(C)C([N+](=O)[O-])=C(NCc2ccc(Cl)nc2)N1CC` (stereo unspecified) gave a mortality at 500 µg/mL of 94.6%. With `CCN1C(NCc2ccc(Cl)nc2)=C([N+](=O)[O-])C(C)CC1OC(C)C` (stereo unspecified) the mortality at 500 µg/mL was 75%. For `CCC1CC(OC)N(CC)C(NCc2ccc(Cl)nc2)=C1[N+](=O)[O-]` (stereo unspecified), the mortality at 500 µg/mL was 84.5%. `CCCOC1CC(CC)C([N+](=O)[O-])=C(NCc2ccc(Cl)nc2)N1CC` (stereo unspecified) gave a mortality at 500 µg/mL of 93.4%. `COC1CC(C)C([N+](=O)[O-])=C2N(Cc3cnc(Cl)s3)CCN21` (stereo unspecified) showed a mortality at 500 µg/mL of 100%. `C=CCOC1CC(C)C([N+](=O)[O-])=C(N(CC)Cc2ccc(Cl)nc2)N1C` (stereo unspecified) was tested, and the mortality at 500 µg/mL was 19.5%. `COC1CCC([N+](=O)[O-])=C(N(C)Cc2ccc(Cl)nc2)N1C` (stereo unspecified) showed a mortality at 500 µg/mL of 21.6%. `CCOC1CCC([N+](=O)[O-])=C(N(C)Cc2ccc(Cl)nc2)N1C` (stereo unspecified) was tested, and the mortality at 500 µg/mL was 23.3%. `CCCOC1CCC([N+](=O)[O-])=C(N(C)Cc2ccc(Cl)nc2)N1C` (stereo unspecified) gave a mortality at 500 µg/mL of 15.2%. With `CC(C)OC1CCC([N+](=O)[O-])=C(N(C)Cc2ccc(Cl)nc2)N1C` (stereo unspecified) the mortality at 500 µg/mL was 17.6%. With `C=CCOC1CCC([N+](=O)[O-])=C(N(C)Cc2ccc(Cl)nc2)N1C` (stereo unspecified) the mortality at 500 µg/mL was 15.8%. In the case of `COC1CC(C)C([N+](=O)[O-])=C(N(C)Cc2ccc(Cl)nc2)N1C` (stereo unspecified), the mortality at 500 µg/mL is reported as 23.4%. Compound `CCOC1CC(C)C([N+](=O)[O-])=C(N(C)Cc2ccc(Cl)nc2)N1C` (stereo unspecified) has a mortality at 500 µg/mL of 17.1%. In the case of `CCCOC1CC(C)C([N+](=O)[O-])=C(N(C)Cc2ccc(Cl)nc2)N1C` (stereo unspecified), the mortality at 500 µg/mL is reported as 28.3%. `CC(C)OC1CC(C)C([N+](=O)[O-])=C(N(C)Cc2ccc(Cl)nc2)N1C` (stereo unspecified) showed a mortality at 500 µg/mL of 25.9%. `CCN(Cc1ccc(Cl)nc1)C1=C([N+](=O)[O-])CCC(O)N1C` (stereo unspecified) showed a mortality at 500 µg/mL of 16.2%. In the case of `CCN(Cc1ccc(Cl)nc1)C1=C([N+](=O)[O-])CCC(OC)N1C` (stereo unspecified), the mortality at 500 µg/mL is reported as 24.3%. `CCCOC1CCC([N+](=O)[O-])=C(N(CC)Cc2ccc(Cl)nc2)N1C` (stereo unspecified) was tested, and the mortality at 500 µg/mL was 23.7%. `CCN(Cc1ccc(Cl)nc1)C1=C([N+](=O)[O-])CCC(OC(C)C)N1C` (stereo unspecified) showed a mortality at 500 µg/mL of 15.3%. `CCN(Cc1ccc(Cl)nc1)C1=C([N+](=O)[O-])C(C)CC(OC)N1C` (stereo unspecified) gave a mortality at 500 µg/mL of 27.6%. Compound `CCOC1CC(C)C([N+](=O)[O-])=C(N(CC)Cc2ccc(Cl)nc2)N1C` (stereo unspecified) has a mortality at 500 µg/mL of 31.8%. Compound `CCCOC1CC(C)C([N+](=O)[O-])=C(N(CC)Cc2ccc(Cl)nc2)N1C` (stereo unspecified) has a mortality at 500 µg/mL of 27.2%. In the case of `CCN(Cc1ccc(Cl)nc1)C1=C([N+](=O)[O-])C(C)CC(OC(C)C)N1C` (stereo unspecified), the mortality at 500 µg/mL is reported as 25.8%. `CC(C)OC1CC(C)C([N+](=O)[O-])=C2N(Cc3ccc(Cl)nc3)CCN21` (stereo unspecified) gave a mortality at 500 µg/mL of 100%. For `O=[N+]([O-])/N=C1\NCCN1Cc1ccc(Cl)nc1` [IMIDACLOPRID], the mortality at 500 µg/mL was 100%. `CCCOC1CC(C)C([N+](=O)[O-])=C2N(Cc3ccc(Cl)nc3)CCN21` (stereo unspecified) [PAICHONGDING] gave a mortality at 500 µg/mL of 100%.

These compounds were tested on Empoasca (assay: Insecticidal activity against Empoasca (Green Leafhopper)).
Format: functional
`N/C(=C\[N+](=O)[O-])NCc1ccc(Cl)nc1` was tested, and the LC95 was over 200 ppm. `CCN(Cc1ccc(Cl)nc1)/C(=C/[N+](=O)[O-])NC` [NITENPYRAM] was tested, and the LC95 was 40 ppm.

Each compound was assayed on Aphis craccivora (assay: Repellent activity against adult Aphis craccivora (cowpea aphid) at 500 mg/l).
Format: functional
How it was run: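 Y-tube olfactometer choice test. Aphid-free horsebean seedlings were dipped 5 s in DMF-dissolved compound diluted in water with Triton X-100 (0.1 mg L⁻¹) and dried. Treated and control seedlings were placed in opposite arms, and apterous adults were introduced into the third arm. The olfactometer was covered with black cloth at 25 ± 1 °C, 50% RH. Adults per arm were counted after 1 h; three repeats.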
For `CCOC1CC(C)C([N+](=O)[O-])=C(N(CC)Cc2ccc(Cl)nc2)N1C` (stereo unspecified), the Repellency was 66.4%.
